DAGLB inh: diacylglycerol lipase beta (human) inhibition | inhibition, % at 5.17 µM | 0.059% of 340,000 active | Q8NCG7 | HEK293T DAGLB membrane lysate, EnzChek fluorogenic substrate; in the data active = inhibition above about 34%;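 note: 0% = enzyme with vehicle and 100% = wells lacking enzyme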
Target sequence (Q8NCG7 whole entry, looked up): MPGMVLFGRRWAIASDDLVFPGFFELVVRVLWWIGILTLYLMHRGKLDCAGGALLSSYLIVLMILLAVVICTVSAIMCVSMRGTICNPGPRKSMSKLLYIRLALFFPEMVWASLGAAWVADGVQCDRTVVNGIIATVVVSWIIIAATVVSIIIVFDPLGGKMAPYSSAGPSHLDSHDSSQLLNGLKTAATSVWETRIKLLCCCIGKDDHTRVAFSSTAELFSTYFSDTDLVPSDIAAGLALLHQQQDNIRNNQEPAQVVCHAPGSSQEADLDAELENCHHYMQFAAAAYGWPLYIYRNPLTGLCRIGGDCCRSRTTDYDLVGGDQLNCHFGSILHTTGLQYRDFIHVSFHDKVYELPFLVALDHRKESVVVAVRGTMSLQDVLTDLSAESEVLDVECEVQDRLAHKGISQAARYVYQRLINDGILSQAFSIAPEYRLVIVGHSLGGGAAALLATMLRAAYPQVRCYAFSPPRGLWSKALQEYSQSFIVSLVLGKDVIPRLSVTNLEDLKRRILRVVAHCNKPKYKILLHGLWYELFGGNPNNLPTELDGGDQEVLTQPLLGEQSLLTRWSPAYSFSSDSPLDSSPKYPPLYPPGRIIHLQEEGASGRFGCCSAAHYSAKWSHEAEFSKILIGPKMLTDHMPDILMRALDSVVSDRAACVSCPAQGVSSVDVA
TAAR1 agonist: human TAAR1 agonism | CHO RD-HGA16 TAAR1, Fluo-8 calcium fluorescence; vehicle wells 0%, saturating PEA agonist 100% | activation, % at 3 µM | 0.99% of 360,000 active;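 active = activation above the mean activation of all test compounds in the run plus 3 SD, cut at about 38% in these data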
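Benchmarks: low control DMSO, high control PEA (EC100); System: CHO RD-HGA16 cells carrying human TAAR1 plus Gα16; Detection: Fluo-8 fluorescence, 5 s baseline then 140 s kinetic read; Schedule: 17-24 h plating, Fluo-8 75 min 37 °C, 30 min RT; Read-out basis: % activation from peak over basal fluorescence ratio, DMSO-to-PEA scaled.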
GPR7 antag: blocks human GPR7 receptor signaling; P48145; GPR7-expressing cells, fluorescence antagonist assay; inhibition, % at 4.4 µM; 1.1% of 290,000 active; AID 1861; in the data active = inhibition above about 16%, passing the limit was not always enough;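 note: cells stimulated with the agonist NPW; 0% = agonist with vehicle and 100% = vehicle without agonist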
TAAR1 antag: human TAAR1 antagonism | CHO RD-HGA16 TAAR1, Fluo-8 calcium fluorescence, antagonist | inhibition, % at 3 µM | 1.5% of 360,000 active | AID 624466;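 active = inhibition above a per-plate cutoff, the mean inhibition of test compounds on that plate plus 3 SD, cut at about 49% in these data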;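 note: 0% = DMSO plus EC80 beta-PEA response and 100% = DMSO alone without agonist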
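Assay system: CHO-derived RD-HGA16 cells stably expressing human TAAR1 plus Gα16. Timing: 140 s kinetic read after compound, 140 s after agonist. Technique: kinetic Fluo-8 calcium fluorescence measurement. Measure: % inhibition of agonist calcium response.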
MPTP inh: inhibitors of mitochondrial permeability transition pore | isolated mouse mitochondria, Ca2+ swelling absorbance, 30 min | inhibition, % at 10 µM | 1.4% of 360,000 active | AID 602449;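 active = inhibition of 50% or more, scaled per plate between neutral and stimulator controls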;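 note: 0% = DMSO wells given calcium and 100% = 1 mM EGTA wells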
nonsel antag count: counter-screen for TAAR1 antagonists: nonselective antagonists | shares compounds with TAAR1 antag | AID 651780 | 77% of 2,400 active | inhibition, % at 3 µM | counterscreen cell line, calcium fluorescence, antagonist mode; in the data active = inhibition above about 22%;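 note: CHO-Ga16 host cells stimulated with ATP at an EC80 level; 0% = agonist EC80 plus vehicle and 100% = vehicle without agonist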
TAAR1 ant conf: human TAAR1 antagonism, confirmed. shares compounds with TAAR1 antag. TAAR1-expressing cells, fluorescence antagonist read-out. inhibition, % at 3 µM. 40% of 2,400 active; in the data active = inhibition above about 49%;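 note: CHO-Ga16 host cells challenged with agonist PEA near its EC80; 0% = agonist at EC80 plus vehicle and 100% = vehicle with no agonist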
Ga16 nonsel ag: counter-screen for TAAR1 antagonists: nonselective Ga16 agonists. AID 651953. activation, % at 3 µM. Ga16-expressing cells, calcium fluorescence, agonist counterscreen. 18% of 2,400 active. shares compounds with TAAR1 antag; in the data active = activation above about 12%;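 note: 0% = vehicle wells and 100% = saturating stimulus response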
TAAR1 ag counter: activates human TAAR1 in antagonist counter-screen; shares compounds with TAAR1 antag; hTAAR1 cell line, fluorescence activation, agonist mode; activation, % at 3 µM; 2% of 2,400 active; in the data active = activation above about 37%;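 note: CHO cells stably expressing TAAR1 with calcium dye readout; 0% = DMSO vehicle and 100% = full agonist response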
An asterisk follows results filed as active; . = no result given. Hits are enriched below; roughly 4% of the tested compounds scored in any of these assays.

SMILES	DAGLB inh	TAAR1 agonist	GPR7 antag	TAAR1 antag	MPTP inh	nonsel antag count	TAAR1 ant conf	Ga16 nonsel ag	TAAR1 ag counter
COc1cc(/C=C2\CCC(C)C3=C(c4cc(OC)c(OC)c(OC)c4)C(C#N)=C(N)OC32)cc(OC)c1OC (centres undefined)	-14	7	.	-9	-2	.	.	.	.
Cc1ccc2nc(N3CCN(CCO)CC3)nc(-c3ccccc3)c2c1	-3	13	-17	-16	1	.	.	.	.
CCCCOCC1CN(CCCC)S(=O)(=O)c2c(cccc2N(C)S(=O)(=O)c2ccc(C)cc2)O1 (centres undefined)	.	0	.	3	.	.	.	.	.
O=C1CN(C(=O)COC(=O)c2cccs2)c2ccccc2N1	-1	1	.	61*	0	12	1	2	2
CCOC(=O)C1=C(COC(=O)Cc2ccc(Br)cc2)NC(=O)NC1C (centres undefined)	0	9	7	69*	0	25*	39	7	4
CCCCC(=O)Nc1ccc(C(=O)Nc2ccc(S(=O)(=O)N3CCCC3)cc2)cc1	0	.	-13	.	0	12	.	6	.
CCc1noc(C)c1C(=O)Nc1nc(-c2ccc(NC(C)=O)cc2)cs1	0	18	.	70*	-2	29*	48	22*	31
CC(C)NS(=O)(=O)c1ccc(OCC(=O)Nc2ccc3c(c2)OCO3)c(Cl)c1	1	6	3	33	1	.	.	.	.
Fc1ccccc1COc1ccc(Br)cc1CNCc1ccncc1	0	13	8	75*	3	40*	62*	12*	17
C=CC[C@H](CC(=O)N(CCO)Cc1ccccc1)C(=O)N[C@H](COC(=O)[C@H](CC=C)CC(=O)OC(C)(C)C)Cc1ccccc1	-9	11	.	58*	0	24*	43	5	3
CCN(CC)S(=O)(=O)c1ccc(N2CCOCC2)c(NC(=O)c2cc(-c3ccccn3)nc3ccccc23)c1	-6	18	0	71*	0	27*	52*	8	11
Cc1noc(C)c1C(=O)OCC(=O)Nc1cccc(S(N)(=O)=O)c1	-3	8	3	8	-3	.	.	.	.
CC(C)(C)OC(=O)N1CCN(c2ccc(NC(=O)c3ccco3)cc2)CC1	1	9	-3	21	-1	.	.	.	.
O=C(Nc1ccccc1N1CCN(C(=O)c2ccccc2)CC1)c1ccc(Cl)cc1	-1	5	4	55*	0	24*	46	5	1
C/C(=N\NC(=O)C1(C)CC1(Br)Br)c1cccc(NC(=O)c2ccc(C)o2)c1 (centres undefined)	1	13	-3	85*	0	26*	73*	11	39*
Fc1ccc(NC(=S)Nc2cccc3ccccc23)cc1	-1	1	-15	-4	17	.	.	.	.
COC(=O)C1(C(=O)OC)c2cc3c(cc2CN(S(=O)(=O)c2ccc(C)cc2)C1CC(C)=O)OCO3 (centres undefined)	.	5	.	-13	0	.	.	.	.
O=C(Nc1ccccc1)OC[C@@H]1CSCCS(=O)(=O)N1	.	1	.	5	.	.	.	.	.
COc1ccc(N(C)S(=O)(=O)c2cccc(C(=O)Nc3ccc(OC)nc3)c2)cc1	.	18	-10	62*	.	31*	43	11	6
COc1ccc(-n2c(-c3ccc(Br)cc3)c[n+]3c2CCc2ccccc2-3)cc1	3	1	19	-5	37	.	.	.	.
CC(C)(C)c1ccc(-c2nc(-c3ccncc3)no2)cc1	-2	-3	-21	106*	9	15	19	13*	26
CN(C)c1ccc(C(C(=O)NCC2CCCO2)N(Cc2ccco2)C(=O)c2snc(C(N)=O)c2N)cc1 (centres undefined)	-1	20	1	67*	-1	34*	52*	9	11
O=C(O)CCCCCn1c(SCC(=O)Nc2ccc(F)cc2)nc2ccsc2c1=O	-1	-1	-6	-12	0	.	.	.	.
CN1CCN(c2ccc(CNC(=O)C3(C)Cc4c(-c5ccc6c(c5)OCO6)ccnc4O3)cc2)CC1 (centres undefined)	.	5	.	-3	0	.	.	.	.
O=C(Nc1cccc(-n2cnnn2)c1)c1cccc(Cl)c1	1	17	4	11	-1	.	.	.	.
SMILES	DAGLB inh	TAAR1 agonist	GPR7 antag	TAAR1 antag	MPTP inh	nonsel antag count	TAAR1 ant conf	Ga16 nonsel ag	TAAR1 ag counter
COC(=O)[C@@]12C[C@@H](CC(=O)NCCCCc3ccccc3)C(=O)N(Cc3ccc4c(c3)OCO4)C1=CCC(C)(C)C2	.	1	.	-61	-1	.	.	.	.
CC1CCN(C(=O)C2CCC(CNS(=O)(=O)c3ccc4c(c3)C(C)(C)C(=O)N4C)CC2)CC1 (centres undefined)	.	-2	.	-5	-3	.	.	.	.
CCCCOCCCNC(=O)C[C@H]1C[C@@]2(C(=O)OC)C(=C[C@H](C(C)(C)C)O[C@@H]2C)N(Cc2ccc3c(c2)OCO3)C1=O	.	-2	.	-50	.	.	.	.	.
COc1ccc(NC(=O)Nc2ccc(OC)cc2)cc1	-1	36	-10	-10	1	.	.	.	.
CC(C)(C)OC(=O)N1CCN(C(=O)c2[nH]cnc2C(=O)N[C@@H](Cc2ccccc2)C(=O)OCc2ccccc2)CC1	1	24	-6	69*	-1	23*	45	7	7
COc1ccc(N(CC(=O)Nc2cccc(C(C)=O)c2)S(=O)(=O)c2ccc(NC(C)=O)cc2)cc1	1	17	-10	61*	0	35*	55*	11	12
COc1cc(-c2cc(C(=O)NCc3ccco3)c3ccccc3n2)cc(OC)c1OC	-1	11	-17	57*	-1	23*	42	8	7
COc1cccc(C(=O)N[C@@H](Cc2cccnc2)C(=O)N2CCC[C@H]2C(=O)NC2CCCC2)c1	.	0	.	0	.	.	.	.	.
CCCCN1C(=N)N([C@@H](C)CN2CCC[C@H]2CN2C(N)=NC[C@@H]2Cc2ccccc2)C[C@H]1[C@H](C)CC	0	0	.	14	0	.	.	.	.
CC(Cc1cccs1)NC(=O)c1cccs1 (centres undefined)	-1	2	-6	-5	1	.	.	.	.
COC(=O)[C@]1(C)CCC[C@@]2(C)C3CC[C@@]4(C)C[C@]3(CCC21)CC(=O)N4Cc1ccc(OC)cc1 (some centres undefined)	-13	9	.	12	0	.	.	.	.
CC(=O)N1CCN(c2ccccc2NC(=O)c2ccc(-c3cccc([N+](=O)[O-])c3)o2)CC1	1	10	-12	66*	3	28*	49*	7	4
C=C(C)C1CC=C(CN2CCC(O)CC2)CC1 (centres undefined)	0	1	1	-5	0	.	.	.	.
Cc1cc(OCC(=O)Nc2ccc(N3CCN(C(=O)c4ccco4)CC3)cc2)cc(C)c1Cl	4	34	-14	86*	0	51*	71*	18*	18
